The source of these data is ChEMBL document CHEMBL1142242, “Indanylacetic acid derivatives carrying 4-thiazolyl-phenoxy tail groups, a new class of potent PPAR alpha/gamma/delta pan agonists: synthesis, structure-activity relationship, and in vivo efficacy” (J Med Chem, 2007).

What is called EC50 is the midpoint of the concentration-response curve.

The target in experiment [1] is T1, Peroxisome proliferator-activated receptor alpha (Homo sapiens, UniProt Q07869).
T1 sequence (Q07869 whole entry): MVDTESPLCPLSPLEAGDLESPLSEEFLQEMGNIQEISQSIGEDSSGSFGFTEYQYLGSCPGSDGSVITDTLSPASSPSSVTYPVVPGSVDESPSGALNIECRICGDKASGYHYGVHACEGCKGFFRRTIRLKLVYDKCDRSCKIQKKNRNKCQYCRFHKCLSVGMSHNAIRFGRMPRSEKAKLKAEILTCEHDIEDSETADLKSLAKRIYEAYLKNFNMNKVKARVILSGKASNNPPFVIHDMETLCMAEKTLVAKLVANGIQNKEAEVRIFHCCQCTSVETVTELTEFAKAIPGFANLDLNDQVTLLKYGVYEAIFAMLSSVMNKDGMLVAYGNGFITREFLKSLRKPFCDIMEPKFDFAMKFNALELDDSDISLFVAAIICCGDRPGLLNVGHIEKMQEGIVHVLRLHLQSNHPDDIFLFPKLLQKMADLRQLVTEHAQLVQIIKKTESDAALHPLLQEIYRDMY
The experiment can be described thus: Agonist activity at human PPAR alpha by FRET assay. Type of experiment: functional. The method in brief:
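Human PPARα ligand binding domain (GST-tagged) association with biotin-labeled co-activator CBP; Eu-labeled anti-GST antibody and streptavidin-APC; incubated 2 h at rt in buffer with or without compound; fluorescence read at 615 or 655 nm emission, 340 nm excitation.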

For experiment [2], the target named is T2, Peroxisome proliferator-activated receptor gamma (Mus musculus, UniProt P37238).
T2 sequence (P37238 whole entry): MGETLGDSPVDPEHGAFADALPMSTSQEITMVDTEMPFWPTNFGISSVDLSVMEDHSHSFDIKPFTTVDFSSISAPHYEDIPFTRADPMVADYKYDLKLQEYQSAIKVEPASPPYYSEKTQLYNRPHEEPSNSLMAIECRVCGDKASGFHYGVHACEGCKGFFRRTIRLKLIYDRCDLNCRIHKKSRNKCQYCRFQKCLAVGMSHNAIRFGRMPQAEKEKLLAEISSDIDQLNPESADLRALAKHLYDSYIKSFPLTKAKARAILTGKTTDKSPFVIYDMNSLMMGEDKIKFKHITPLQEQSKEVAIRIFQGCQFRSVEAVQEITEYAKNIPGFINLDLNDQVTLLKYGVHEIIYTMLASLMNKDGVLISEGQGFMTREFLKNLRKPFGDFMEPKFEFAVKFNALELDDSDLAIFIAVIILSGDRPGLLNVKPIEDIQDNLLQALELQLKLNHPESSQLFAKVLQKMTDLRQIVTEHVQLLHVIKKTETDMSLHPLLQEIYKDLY
The experiment can be described thus: Agonist activity at PPAR gamma in mouse 3T3L1 cells assessed as increase in insulin receptor by IRBA. Type of experiment: functional, cell-based, 3T3-L1.

Experiment [3] concerns the target T3, Peroxisome proliferator-activated receptor delta (Homo sapiens, UniProt Q03181).
T3 sequence (Q03181 whole entry): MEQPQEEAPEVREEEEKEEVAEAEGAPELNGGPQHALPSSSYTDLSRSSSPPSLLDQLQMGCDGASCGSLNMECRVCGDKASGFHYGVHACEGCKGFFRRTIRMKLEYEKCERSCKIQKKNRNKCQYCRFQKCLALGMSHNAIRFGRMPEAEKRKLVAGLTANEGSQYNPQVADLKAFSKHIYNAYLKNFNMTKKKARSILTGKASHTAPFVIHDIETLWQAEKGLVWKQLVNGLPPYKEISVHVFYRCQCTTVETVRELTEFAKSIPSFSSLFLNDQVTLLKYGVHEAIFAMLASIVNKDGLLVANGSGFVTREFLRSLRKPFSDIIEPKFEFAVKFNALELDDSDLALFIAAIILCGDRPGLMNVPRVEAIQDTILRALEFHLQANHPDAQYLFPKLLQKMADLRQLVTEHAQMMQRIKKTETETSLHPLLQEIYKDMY
Briefly: Agonist activity at human PPAR delta by FRET assay. Type of experiment: functional.

Consider `COc1ccncc1-c1ccc(OCCCOc2ccc3c(c2)CC[C@H]3CC(=O)O)cc1`, for which the figures for the EC50 in experiment [1], in experiment [2] and in experiment [3] were over 10000 nM, 485 nM and 43 nM, respectively.
The matching figures for `CCCc1cc(-c2nc(OCC)cs2)ccc1OCCCOc1ccc2c(c1)CC[C@H]2CC(=O)O`: 105 nM, 41 nM and 2 nM.
Turning to `COc1csc(-c2ccc(OCCCOc3ccc4c(c3)CC[C@H]4CC(=O)O)cc2)n1`, the EC50 in experiment [1] stood at 5800 nM; in experiment [2] it was 300 nM; in experiment [3] it was 1.3 nM.
In the case of `CCCc1cc(-c2nc3c(s2)CCC3)ccc1OCCCOc1ccc2c(c1)CC[C@H]2CC(=O)O`, the EC50 in experiment [1] was 328 nM; in experiment [2], 94 nM; in experiment [3] it was 3.5 nM.
With `COc1csc(-c2ccc(OCCCOc3ccc4c(c3)CC[C@H]4CC(=O)O)c(OC)c2)n1`, the EC50 is 755 nM in experiment [1], 69 nM in experiment [2] and 3 nM in experiment [3].
Consider `O=C(O)C[C@@H]1CCc2cc(OCCCOc3ccc(-c4ccc(C(F)(F)F)cn4)cc3)ccc21`, for which the figures for the EC50 in experiment [1], in experiment [2] and in experiment [3] were 2900 nM, 1800 nM and 0.95 nM, respectively.
For the compound `CCCc1ccccc1OCCCOc1ccc2c(c1)CC[C@H]2CC(=O)O`, the values for the EC50 in experiment [1], in experiment [2] and in experiment [3] were over 10000 nM, 1520 nM and 2.4 nM, respectively.
On to `N#Cc1ccc(OCCCOc2ccc3c(c2)CC[C@H]3CC(=O)O)cc1`, for which the figures for the EC50 in experiment [1], in experiment [2] and in experiment [3] were 5700 nM, 637 nM and 7.3 nM, respectively.
On to `CCCc1cc(-c2nc(CO)c(C(=O)O)s2)ccc1OCCCOc1ccc2c(c1)CC[C@H]2CC(=O)O`, for which the results for the EC50 in experiment [1], in experiment [2] and in experiment [3] were 6490 nM, 891 nM and 12 nM, respectively.
Regarding `COc1cc(-c2nc(C)cs2)ccc1OCCCOc1ccc2c(c1)CC[C@H]2CC(=O)O`, the results for the EC50 in experiment [1], in experiment [2] and in experiment [3] were 268 nM, 960 nM and 2.7 nM, respectively.
Regarding `COc1cc(-c2nc(C(F)(F)F)cs2)ccc1OCCCOc1ccc2c(c1)CC[C@H]2CC(=O)O`, the half-maximal effective concentration (EC50) in experiment [1] came to 437 nM; in experiment [2] it was 327 nM; in experiment [3], 2.9 nM.
The matching figures for `Cc1ccc(OCCCOc2ccc3c(c2)CC[C@H]3CC(=O)O)cc1C`: over 10000 nM, over 10000 nM and 67 nM.
As to `Cc1cc(-c2nc(C(F)(F)F)ns2)ccc1OCCCOc1ccc2c(c1)CC[C@H]2CC(=O)O`, the concentration giving a half-maximal response (EC50) was 520 nM in experiment [1], 158 nM in experiment [2] and 3.4 nM in experiment [3].
The matching figures for `O=C(O)C[C@@H]1CCc2cc(OCCCOc3ccc(C(F)(F)F)cc3)ccc21`: 1610 nM, 5580 nM and 4.2 nM.
On to `CCc1csc(-c2ccc(OCCCOc3ccc4c(c3)CC[C@H]4CC(=O)O)c(OC)c2)n1`, for which the 50% effective concentration (EC50) in experiment [1] came to 254 nM; in experiment [2], 65 nM; in experiment [3] it was 2.5 nM.
Turning to `Cc1ccc(OCCCOc2ccc3c(c2)CC[C@H]3CC(=O)O)c(C)c1`, the EC50 in experiment [1] came out at 9360 nM; in experiment [2], 2180 nM; in experiment [3], 4.6 nM.
The matching figures for `O=C(O)C[C@@H]1CCc2cc(OCCCOc3ccc(-c4cccnc4)cc3)ccc21`: 1690 nM, 550 nM and 2.3 nM.
The matching figures for `CCCc1cc(-c2nc(CC(=O)O)cs2)ccc1OCCCOc1ccc2c(c1)CC[C@H]2CC(=O)O`: 2480 nM, 27 nM and 4.6 nM.
In the case of `O=C(O)C[C@@H]1CCc2cc(OCCCOc3ccc(-c4ccsc4)cc3)ccc21`, the results for the EC50 in experiment [1], in experiment [2] and in experiment [3] were over 10000 nM, 650 nM and 5.9 nM, respectively.
As for `Cn1ccc2cc(OCCCOc3ccc4c(c3)CC[C@H]4CC(=O)O)ccc21`, the EC50 was 6700 nM in experiment [1], 1030 nM in experiment [2] and 40 nM in experiment [3].
As to `Cc1noc2c(C)c(OCCCOc3ccc4c(c3)CC[C@H]4CC(=O)O)ccc12`, the EC50 in experiment [1] was over 10000 nM; in experiment [2], 290 nM; in experiment [3], 8.1 nM.
For `CCOc1nc(-c2ccc(OCCCOc3ccc4c(c3)CC[C@H]4CC(=O)O)c(OC)c2)sc1CC`, in that order: 520 nM, 362 nM and 5.4 nM.
Turning to `CCCc1cc(-c2nc(C(C)(C)C)cs2)ccc1OCCCOc1ccc2c(c1)CC[C@H]2CC(=O)O`, the EC50 in experiment [1] came to 87 nM; in experiment [2], 18 nM; in experiment [3], 11 nM.
On to `CCOc1csc(-c2ccc(OCCCOc3ccc4c(c3)CC[C@H]4CC(=O)O)cc2)n1`, for which the EC50 in experiment [1] turned out to be 100 nM; in experiment [2], 753 nM; in experiment [3], 1.2 nM.
The matching figures for `COc1cc(-c2nc(C)c(C(C)=O)s2)ccc1OCCCOc1ccc2c(c1)CC[C@H]2CC(=O)O`: 560 nM, 49 nM and 3.4 nM.
For `O=C(O)C[C@@H]1CCc2cc(OCCCOc3ccc4ncoc4c3)ccc21`, in that order: over 10000 nM, over 10000 nM and 130 nM.
The matching figures for `CCCc1cc(-c2nc(C)c(C(=O)O)s2)ccc1OCCCOc1ccc2c(c1)CC[C@H]2CC(=O)O`: 1690 nM, 238 nM and 46 nM.
With `O=C(O)C[C@@H]1CCc2cc(OCCCOc3ccc4c(c3)ONC4(O)C(F)(F)F)ccc21` (stereo not given in full), the EC50 in experiment [1] was over 10000 nM; in experiment [2], 5000 nM; in experiment [3], 67 nM.
For `CCCc1c(OCCCOc2ccc3c(c2)CC[C@H]3CC(=O)O)ccc2c(C)noc12`, in that order: over 10000 nM, 173 nM and 2.1 nM.
For `CCOc1ccc(OCCCOc2ccc3c(c2)CC[C@H]3CC(=O)O)cc1`, in that order: over 10000 nM, 940 nM and 6.6 nM.
The matching figures for `COc1cc(-c2nc3c(s2)CCCC3)ccc1OCCCOc1ccc2c(c1)CC[C@H]2CC(=O)O`: 44 nM, 84 nM and 3.3 nM.
For `Cc1cc2cc(OCCCOc3ccc4c(c3)CC[C@H]4CC(=O)O)ccc2[nH]1`, the EC50 in experiment [1] was over 10000 nM; in experiment [2], 3650 nM; in experiment [3], 67 nM.
Take `O=C(O)C[C@@H]1CCc2cc(OCCCOc3ccc4[nH]ccc4c3)ccc21`: the EC50 in experiment [1] is over 10000 nM; in experiment [2], 1800 nM; in experiment [3], 24 nM.
As for `Cc1cccc(-c2ccc(OCCCOc3ccc4c(c3)CC[C@H]4CC(=O)O)cc2)n1`, the results for the EC50 in experiment [1], in experiment [2] and in experiment [3] were 5260 nM, 550 nM and 2.2 nM, respectively.
Take `C=CCc1c(OCCCOc2ccc3c(c2)CC[C@H]3CC(=O)O)ccc2[nH]ccc12`: the EC50 in experiment [1] is over 10000 nM; in experiment [2], 3300 nM; in experiment [3], 18 nM.
For `CCOc1cc(C)ccc1OCCCOc1ccc2c(c1)CC[C@H]2CC(=O)O`, in that order: over 10000 nM, 1240 nM and 2.2 nM.
For `CCOc1nc(-c2ccc(OCCCOc3ccc4c(c3)CC[C@H]4CC(=O)O)c(OC)c2)sc1C`, in that order: 150 nM, 177 nM and 6 nM.
Take `CCCc1cc(C#N)ccc1OCCCOc1ccc2c(c1)CC[C@H]2CC(=O)O`: the values for the EC50 in experiment [1], in experiment [2] and in experiment [3] were 3950 nM, 570 nM and 25 nM, respectively.
For `COc1ccc(OCCCOc2ccc3c(c2)CC[C@H]3CC(=O)O)cc1`, the EC50 was over 10000 nM in experiment [1], 3000 nM in experiment [2] and 6.7 nM in experiment [3].
The matching figures for `CCCc1cc(-c2nc(C)c(C(C)=O)s2)ccc1OCCCOc1ccc2c(c1)CC[C@H]2CC(=O)O`: 175 nM, 17 nM and 18 nM.
